Experiments:
Oryctolagus cuniculus [1] = species on record: Oryctolagus cuniculus; assay: In vitro inhibition of twitch height in electrically stimulated rabbit vas deferens; assay type: functional
How it was run: (§1)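 Vasa deferentia taken from rabbits under pentobarbital (60 mg/kg i.v.), held at 0.75 g tension and equilibrated ≥30 min. Field-stimulated at 0.5 ms, 40 V, 0.05 Hz. Cumulative concentration–effect curves run on prostatic and epididymal tissues, 3–5 preparations per concentration.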

[2] = target: T1, Muscarinic acetylcholine receptor M1 (Rattus norvegicus, UniProt P08482); assay: In vitro binding affinity against muscarinic acetylcholine receptor M1 from rat cerebral cortex, using [3H]oxotremorine-M (Oxo-M) as radioligand
T1 sequence (P08482 whole entry): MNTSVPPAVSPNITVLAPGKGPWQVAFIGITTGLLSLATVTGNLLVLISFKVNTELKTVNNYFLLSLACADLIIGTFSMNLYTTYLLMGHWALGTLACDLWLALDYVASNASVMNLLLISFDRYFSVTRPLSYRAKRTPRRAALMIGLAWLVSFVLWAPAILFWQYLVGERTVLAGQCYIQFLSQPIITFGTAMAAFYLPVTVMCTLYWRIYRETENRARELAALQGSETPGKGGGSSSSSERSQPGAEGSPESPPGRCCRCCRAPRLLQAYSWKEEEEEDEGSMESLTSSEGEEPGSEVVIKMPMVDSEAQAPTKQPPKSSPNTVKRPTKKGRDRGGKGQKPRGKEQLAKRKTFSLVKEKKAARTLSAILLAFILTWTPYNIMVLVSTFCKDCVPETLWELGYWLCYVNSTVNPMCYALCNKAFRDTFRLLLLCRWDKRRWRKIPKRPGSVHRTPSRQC

Cavia porcellus [3] = species on record: Cavia porcellus; assay: In vitro inhibition of maximum force of contraction in guinea pig atria.; assay type: functional
Cavia porcellus [4] = species on record: Cavia porcellus; assay: In vitro inhibition of force of contraction in guinea pig atria.; assay type: functional
Oryctolagus cuniculus [5] = species on record: Oryctolagus cuniculus; assay: In vitro inhibition of maximum twitch height in electrically stimulated rabbit vas deferens.; assay type: functional; how it was run: as §1
[6] = target: T1, Muscarinic acetylcholine receptor M1; assay: In vitro binding affinity against muscarinic acetylcholine receptor M1 from rat hippocampus, using [3H]pirenzepine (Pz) as radioligand; assay type: tissue-based
[7] = target: T1, Muscarinic acetylcholine receptor M1; assay: In vitro binding affinity against Muscarinic acetylcholine receptor M1 from rat hippocampus, using [3H]oxotremorine-M (Oxo-M) as radioligand.; assay type: tissue-based; details: in the assay text read “cerebral cortex” for “hippocampus”
How it was run: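 Rat cortex (fresh, male Wistar) homogenized in 20 mM Hepes pH 7.4, spun 15 min at 4000g, and washed three times. Homogenate incubated with [3H]Oxo-M (1.0 nM final) for 30 min at 25 °C. […] Filtered and counted by scintillation. IC50 from at least four concentrations in triplicate, fitted by the Hill equation.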

[8] = target: T1, Muscarinic acetylcholine receptor M1; assay: In vitro binding affinity against Muscarinic acetylcholine receptor M1 from rat hippocampus, using [3H]pirenzepine (Pz) as radioligand.; assay type: tissue-based

CCCCC(C)Oc1nsnc1C1=CCCN(C)C1.O=C(O)/C=C/C(=O)O (centres undefined)
IC50 (Oryctolagus cuniculus [1]): 7 nM | IC50 [2]: 7 nM | Inhibition (Cavia porcellus [3]): 15% | IC30 (Cavia porcellus [4]): > 25000 nM | Inhibition (Oryctolagus cuniculus [5]): 79% | IC50 [6]: 6.9 nM

CCCCSc1nsnc1C1=CCCN(C)C1.O=C(O)C(=O)O
IC50 (Oryctolagus cuniculus [1]): 0.003 nM | IC50 [2]: 1.7 nM | Inhibition (Cavia porcellus [3]): 45% | IC30 (Cavia porcellus [4]): 100 nM | Inhibition (Oryctolagus cuniculus [5]): 83% | IC50 [6]: 1.3 nM

CN1CCC=C(c2nsnc2Cl)C1
Inhibition (Cavia porcellus [3]): 67% | IC30 (Cavia porcellus [4]): 29400 nM

CCCCCCCc1nsnc1C1=CCCN(C)C1.O=C(O)C(=O)O
Inhibition (Cavia porcellus [3]): 78% | IC30 (Cavia porcellus [4]): 5400 nM

CCCCCCNc1nsnc1C1=CCCN(C)C1
IC50 (Oryctolagus cuniculus [1]): 3000 nM | IC50 [2]: 60 nM | Inhibition (Cavia porcellus [3]): 84% | IC30 (Cavia porcellus [4]): 13000 nM | Inhibition (Oryctolagus cuniculus [5]): 65% | IC50 [6]: 105 nM

CCCCCSc1nsnc1C1=CCCN(C)C1.O=C(O)C(=O)O
Inhibition (Cavia porcellus [3]): 33% | IC30 (Cavia porcellus [4]): 5400 nM

CSc1nsnc1C1=CCCN(C)C1.O=C(O)C(=O)O
IC50 (Oryctolagus cuniculus [1]): 3 nM | IC50 [2]: 2.3 nM | Inhibition (Cavia porcellus [3]): 100% | IC30 (Cavia porcellus [4]): 300 nM | Inhibition (Oryctolagus cuniculus [5]): 70% | IC50 [6]: 43 nM

CCC(C)CCOc1nsnc1C1=CCCN(C)C1.O=C(O)/C=C/C(=O)O (centres undefined)
IC50 (Oryctolagus cuniculus [1]): 47 nM | IC50 [2]: 10 nM | Inhibition (Cavia porcellus [3]): 0% | IC30 (Cavia porcellus [4]): > 75000 nM | Inhibition (Oryctolagus cuniculus [5]): 65% | IC50 [6]: 8.4 nM

CCCSc1nsnc1C1=CCCN(C)C1.O=C(O)C(=O)O
IC50 [2]: 0.9 nM | Inhibition (Cavia porcellus [3]): 100% | IC30 (Cavia porcellus [4]): 50 nM | Inhibition (Oryctolagus cuniculus [5]): 42% | IC50 [6]: 4 nM

CCCOc1nsnc1C1=CCCN(C)C1.O=C(O)C(=O)O
IC50 [2]: 1.6 nM | Inhibition (Cavia porcellus [3]): 100% | IC30 (Cavia porcellus [4]): 90 nM | Inhibition (Oryctolagus cuniculus [5]): 25% | IC50 [6]: 18 nM

CCCCCCSc1nsnc1C1=CCCN(C)C1.O=C(O)C(=O)O
IC50 [7]: 6.5 nM | IC50 (Oryctolagus cuniculus [1]): 0.001 nM | Inhibition (Cavia porcellus [3]): 56% | IC50 [8]: 5 nM | IC30 (Cavia porcellus [4]): 9700 nM | Inhibition (Oryctolagus cuniculus [5]): 92%

CCCCOc1nsnc1C1=CCCN(C)C1.O=C(O)C(=O)O
Inhibition (Cavia porcellus [3]): 71% | IC30 (Cavia porcellus [4]): 200 nM

CCOc1nsnc1C1=CCCN(C)C1.O=C(O)C(=O)O
IC50 [2]: 5.7 nM | Inhibition (Cavia porcellus [3]): 0% | IC30 (Cavia porcellus [4]): > 75000 nM | Inhibition (Oryctolagus cuniculus [5]): 43% | IC50 [6]: 48 nM

CCCCCCCCOc1nsnc1C1=CCCN(C)C1.O=C(O)C(=O)O
IC50 [2]: 30 nM | Inhibition (Cavia porcellus [3]): 0% | IC30 (Cavia porcellus [4]): > 75000 nM | Inhibition (Oryctolagus cuniculus [5]): 0% | IC50 [6]: 40 nM

CCCC(C)COc1nsnc1C1=CCCN(C)C1.O=C(O)/C=C/C(=O)O (centres undefined)
IC50 [2]: 13 nM | Inhibition (Cavia porcellus [3]): 0% | IC30 (Cavia porcellus [4]): > 75000 nM | Inhibition (Oryctolagus cuniculus [5]): 32% | IC50 [6]: 9 nM

COc1nsnc1C1=CCCN(C)C1.O=C(O)C(=O)O
IC50 (Oryctolagus cuniculus [1]): 364 nM | IC50 [2]: 22 nM | Inhibition (Cavia porcellus [3]): 50% | IC30 (Cavia porcellus [4]): 1100 nM | Inhibition (Oryctolagus cuniculus [5]): 47% | IC50 [6]: 148 nM

CCCCCCOc1nsnc1C1=CCCN(C)C1.O=C(O)C(=O)O
Inhibition (Cavia porcellus [3]): 20% | IC30 (Cavia porcellus [4]): > 27000 nM

CCCCCCCSc1nsnc1C1=CCCN(C)C1.O=C(O)C(=O)O
IC50 (Oryctolagus cuniculus [1]): 108 nM | IC50 [2]: 3 nM | Inhibition (Cavia porcellus [3]): 40% | IC30 (Cavia porcellus [4]): 7500 nM | Inhibition (Oryctolagus cuniculus [5]): 63% | IC50 [6]: 12 nM

CCCCCCCCc1nsnc1C1=CCCN(C)C1.O=C(O)C(=O)O
IC50 [7]: 428 nM | Inhibition (Cavia porcellus [3]): 14% | IC50 [8]: 56 nM | IC30 (Cavia porcellus [4]): > 75000 nM | Inhibition (Oryctolagus cuniculus [5]): 26%

CCCc1nsnc1C1=CCCN(C)C1.O=C(O)C(=O)O
IC50 [7]: 80 nM | Inhibition (Cavia porcellus [3]): 7% | IC50 [8]: 84 nM | IC30 (Cavia porcellus [4]): > 75000 nM | Inhibition (Oryctolagus cuniculus [5]): 13%

CCCCCCCCSc1nsnc1C1=CCCN(C)C1.O=C(O)C(=O)O
IC50 [7]: 140 nM | Inhibition (Cavia porcellus [3]): 5% | IC50 [8]: 49 nM | IC30 (Cavia porcellus [4]): > 72000 nM | Inhibition (Oryctolagus cuniculus [5]): 42%

CCCCCc1nsnc1C1=CCCN(C)C1.O=C(O)C(=O)O
IC50 [7]: 146 nM | Inhibition (Cavia porcellus [3]): 12% | IC50 [8]: 170 nM | Inhibition (Oryctolagus cuniculus [5]): 40%

C[N+](C)(C)CC#CCOC(=O)Nc1cccc(Cl)c1.[Cl-]
IC50 (Oryctolagus cuniculus [1]): 659 nM | IC50 [2]: 355 nM | Inhibition (Cavia porcellus [3]): 0% | IC30 (Cavia porcellus [4]): > 100000 nM | Inhibition (Oryctolagus cuniculus [5]): 91% | IC50 [6]: 955 nM

CN1CCC=C(c2cnsn2)C1
IC50 (Oryctolagus cuniculus [1]): 26 nM | IC50 [2]: 2 nM | Inhibition (Cavia porcellus [3]): 100% | IC30 (Cavia porcellus [4]): 10 nM | Inhibition (Oryctolagus cuniculus [5]): 59% | IC50 [6]: 145 nM

CCSc1nsnc1C1=CCCN(C)C1.O=C(O)C(=O)O
IC50 (Oryctolagus cuniculus [1]): 22 nM | IC50 [2]: 1.9 nM | Inhibition (Cavia porcellus [3]): 100% | IC30 (Cavia porcellus [4]): 70 nM | Inhibition (Oryctolagus cuniculus [5]): 71% | IC50 [6]: 18 nM

CCCCCCOc1nonc1C1=CCCN(C)C1
IC50 (Oryctolagus cuniculus [1]): 10000 nM | IC50 [2]: 84 nM | Inhibition (Cavia porcellus [3]): 0% | IC30 (Cavia porcellus [4]): > 70000 nM | Inhibition (Oryctolagus cuniculus [5]): 47% | IC50 [6]: 277 nM

CCCCCOc1nsnc1C1=CCCN(C)C1.O=C(O)C(=O)O
Inhibition (Cavia porcellus [3]): 43% | IC30 (Cavia porcellus [4]): 2800 nM

CCCCCCS(=O)(=O)c1nsnc1C1=CCCN(C)C1
IC50 (Oryctolagus cuniculus [1]): 43 nM | IC50 [2]: 29 nM | Inhibition (Cavia porcellus [3]): 76% | IC30 (Cavia porcellus [4]): 5500 nM | Inhibition (Oryctolagus cuniculus [5]): 73% | IC50 [6]: 62 nM

CCCCOc1nonc1C1=CCCN(C)C1
IC50 [2]: 24 nM | Inhibition (Cavia porcellus [3]): 0% | IC30 (Cavia porcellus [4]): > 70000 nM | Inhibition (Oryctolagus cuniculus [5]): 12% | IC50 [6]: 345 nM

CC(C)CCCOc1nsnc1C1=CCCN(C)C1.O=C(O)/C=C\C(=O)O
IC50 (Oryctolagus cuniculus [1]): 0.006 nM | IC50 [2]: 8 nM | Inhibition (Cavia porcellus [3]): 73% | IC30 (Cavia porcellus [4]): 7300 nM | Inhibition (Oryctolagus cuniculus [5]): 86% | IC50 [6]: 9.7 nM

CCCCCCCOc1nsnc1C1=CCCN(C)C1.O=C(O)C(=O)O
Inhibition (Cavia porcellus [3]): 100% | IC30 (Cavia porcellus [4]): 3900 nM

CCCCCC[S+]([O-])c1nsnc1C1=CCCN(C)C1 (centres undefined)
IC50 (Oryctolagus cuniculus [1]): 48 nM | IC50 [2]: 109 nM | Inhibition (Cavia porcellus [3]): 45% | IC30 (Cavia porcellus [4]): 25000 nM | Inhibition (Oryctolagus cuniculus [5]): 80% | IC50 [6]: 860 nM

COC(=O)C1=CCCN(C)C1 [ARECOLINE]
Inhibition (Cavia porcellus [3]): 100% | IC30 (Cavia porcellus [4]): 600 nM

C[N+](C)(C)CCOC(N)=O.[Cl-] [CARBACHOL]
IC50 (Oryctolagus cuniculus [1]): 460 nM | Inhibition (Cavia porcellus [3]): 100% | IC30 (Cavia porcellus [4]): 500 nM | Inhibition (Oryctolagus cuniculus [5]): 77%

Source: ChEMBL document CHEMBL1126083, “Novel functional M1 selective muscarinic agonists. Synthesis and structure-activity relationships of 3-(1,2,5-thiadiazolyl)-1,2,5,6-tetrahydro-1-methylpyridines ” (J Med Chem, 1992)
